Experimental data as given in ChEMBL document CHEMBL4229537, “Synthesis and bioactivities evaluation of l-pyroglutamic acid analogues from natural product lead” (Bioorg Med Chem, 2018).
≈ marks a conversion by molar mass, not a printed value.

Assays:
[1] = tested on: Bacillus thuringiensis; assay: Antibacterial activity against Bacillus thuringiensis at 2 mg/ml after 4 to 10 hrs by filter paper dispersion method; assay type: functional; conditions: read-out: IZ
How it was run: (§1)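 Filter paper diffusion method. Activated bacteria suspended in sterile water, mixed into beef extract peptone medium, and 3 mL poured per 9 cm dish. 5 µL of 2 mg/mL compound applied to 6 mm paper discs in three parallels. Fosfomycin as positive control, solvent as negative control. Dried discs placed on medium and incubated 4-10 h at 37°C. Inhibition zone size and transparency recorded by crisscross method.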

[2] = tested on: Phytophthora infestans; assay: Antifungal activity against Phytophthora infestans assessed as inhibition of zoospore release at 100 ug/ml after 4 hrs relative to control; assay type: functional
How it was run: (§2)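 Zoospore release assay: compounds mixed with zoosporangia, held at 4 °C in darkness for 4 h; screened at 100 µg/mL. Solvent negative, azoxystrobin positive control. Release scored once control release reached 90%. Inhibition (%) = (P0−P1)/P0×100. EC50 determined for compounds exceeding 50% inhibition. Means ± SD of three independent experiments.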

[3] = tested on: Phytophthora infestans; assay: Antifungal activity against Phytophthora infestans assessed as inhibition of zoospore release after 4 hrs; assay type: functional, organism-based; how it was run: as §2
[4] = Cytotoxicity against LPS-treated mouse BV2 cells assessed as cell viability after 24 hrs by SRB assay relative to control; assay type: cell-based, BV-2; set-up: concentration or dose not given beside the values; conditions: read-out: Activity
How it was run: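 BV-2 cells pretreated with compound, then exposed to 1 µg/mL LPS for 24 h. Viability measured by SRB assay and expressed as % of control group. Mean ± SD of three independent experiments.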

[5] = tested on: PC-12; assay: Neurotogenic activity in NGF-induced rat PC12 cells assessed as neurite bearing cell levels at 20 uM after 48 hrs by inverted microscopic method (reference value: 0.77 +/- 0.13%); assay type: functional
[6] = tested on: BV-2; assay: Antiinflammatory activity in mouse BV2 cells assessed as inhibition of LPS-induced nitric oxide production after 24 hrs by Griess assay; assay type: functional, cell-based; conditions: BV-2, 24 h
How it was run: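 BV-2 microglia plated at 1 × 10^5 cells/mL and grown 24 h. Cells pretreated with compound, then stimulated with 1 µg/mL LPS for another 24 h. Quercetin as positive control. Supernatant mixed with Griess reagent and absorbance read at 540 nm. IC50 reported as mean ± SD of three independent experiments.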

[7] = tested on: Bacillus cereus; assay: Antibacterial activity against Bacillus cereus at 2 mg/ml after 4 to 10 hrs by filter paper dispersion method; assay type: functional; conditions: read-out: IZ; how it was run: as §1
[8] = tested on: Pectobacterium carotovorum; assay: Antibacterial activity against Erwinia caratovora at 2 mg/ml after 4 to 10 hrs by filter paper dispersion method; assay type: functional; conditions: read-out: IZ; how it was run: as §1
[9] = tested on: Ralstonia solanacearum; assay: Antibacterial activity against Ralstonia solanacearum at 2 mg/ml after 4 to 10 hrs by filter paper dispersion method; assay type: functional; conditions: read-out: IZ
[10] = tested on: Staphylococcus aureus; assay: Antibacterial activity against Staphylococcus aureus at 2 mg/ml after 4 to 10 hrs by filter paper dispersion method; assay type: functional; conditions: read-out: IZ; how it was run: as §1
[11] = tested on: Phytophthora infestans; assay: Potency index, ratio of azoxystrobin EC50 to test compound EC50 for Phytophthora infestans; assay type: functional
[12] = tested on: Phytophthora infestans; assay: Antifungal activity against Phytophthora infestans; assay type: functional, organism-based; how it was run: as §2
[13] = tested on: Pseudoperonospora cubensis; assay: Antifungal activity against Pseudoperonospora cubensis; assay type: functional, organism-based

Structure (SMILES) | zone of inhibition at 2000 µg/mL [1] [mm] | inhibition at 100 µg/mL [2] [%] | EC50 [3] [µg/mL] | further results
CNC(=O)[C@@H]1CCC(=O)N1 | 12 | 1.17 |  | 
CCCCOC(=O)[C@@H]1CCC(=O)N1 |  | 99 | 11.2 (≈ 60.5 µM) | 
CCOC(=O)[C@@H]1CCC(=O)N1 |  | 95.8 | 15.2 (≈ 97 µM) | 
O=C1CC[C@@H](C(=O)Oc2ccccc2)N1 |  | 98.3 | 19.5 (≈ 95.1 µM) | 
COC(=O)[C@@H]1CCC(=O)N1 |  | 26.1 |  | 
O=C1CC[C@@H](C(=O)Nc2ccc([N+](=O)[O-])cc2)N1 |  | 47.5 |  | 
C=CCNC(=O)[C@@H]1CCC(=O)N1 | 11.5 | 49.3 |  | viability at 24 h [4]: 95.4%; Activity [5]: 14.962%; IC50 [6]: 9.1 µM; zone of inhibition at 2000 µg/mL [7]: 15 mm
NNC(=O)[C@@H]1CCC(=O)N1 | 14 |  |  | 
CCN(CC)C(=O)[C@@H]1CCC(=O)N1 |  | 35.8 |  | zone of inhibition at 2000 µg/mL [7]: 10 mm; zone of inhibition at 2000 µg/mL [8]: 12 mm
O=C1CC[C@@H](C(=O)NCCc2c[nH]c3ccccc23)N1 | 12 | 21.5 |  | zone of inhibition at 2000 µg/mL [8]: 15 mm
COC(=O)c1ccccc1NC(=O)[C@@H]1CCC(=O)N1 |  | 2.37 |  | zone of inhibition at 2000 µg/mL [9]: 10 mm; zone of inhibition at 2000 µg/mL [10]: 6 mm; zone of inhibition at 2000 µg/mL [7]: 6 mm; zone of inhibition at 2000 µg/mL [8]: 9 mm
O=C1CC[C@@H](C(=O)Oc2cccc3ccccc23)N1 |  | 98.5 | 1.21 (≈ 4.74 µM) | Ratio EC50 [11]: 7
C#CCOC(=O)[C@@H]1CCC(=O)N1 |  |  |  | zone of inhibition at 2000 µg/mL [9]: 6 mm
Nc1ccccc1NC(=O)[C@@H]1CCC(=O)N1 | 11.5 |  |  | zone of inhibition at 2000 µg/mL [7]: 5.5 mm
O=C1CC[C@@H](C(=O)Oc2ccccc2Cl)N1 |  | 98.4 | 14.6 (≈ 60.8 µM) | 
O=C1CC[C@@H](C(=O)Oc2ccccc2[N+](=O)[O-])N1 |  | 96.3 | 8.58 (≈ 34.3 µM) | 
C=CCOC(=O)[C@@H]1CCC(=O)N1 | 12 | 84.2 |  | 
C#CCNC(=O)[C@@H]1CCC(=O)N1 | 9 |  |  | viability at 24 h [4]: 89.5%; zone of inhibition at 2000 µg/mL [10]: 6 mm; IC50 [6]: 6 µM
NC(=O)[C@@H]1CCC(=O)N1 | 8 | 13.6 |  | zone of inhibition at 2000 µg/mL [9]: 5.5 mm
N#Cc1ccccc1OC(=O)[C@@H]1CCC(=O)N1 | 14 | 98.3 | 9.62 (≈ 41.8 µM) | zone of inhibition at 2000 µg/mL [9]: 7 mm

Structure (SMILES) | zone of inhibition at 2000 µg/mL [1] [mm] | inhibition at 100 µg/mL [2] [%] | EC50 [3] [µg/mL] | further results
O=C1CC[C@@H](C(=O)Nc2ccc(C(F)(F)F)cc2)N1 | 13 |  |  | zone of inhibition at 2000 µg/mL [7]: 9.5 mm
O=C1CC[C@@H](C(=O)Nc2ccccc2O)N1 |  | 33.7 |  | 
O=C1CC[C@@H](C(=O)Oc2ccc(Cl)cc2)N1 |  | 98.1 | 1.44 (≈ 6.01 µM) | Ratio EC50 [11]: 7
CC(C)OC(=O)[C@@H]1CCC(=O)N1 |  | 36.5 |  | 
CCCCNC(=O)[C@@H]1CCC(=O)N1 | 7.5 | 17.8 |  | 
CC(C)NC(=O)[C@@H]1CCC(=O)N1 | 10 |  |  | zone of inhibition at 2000 µg/mL [7]: 5.5 mm
Cc1cc(Cl)ccc1OC(=O)[C@@H]1CCC(=O)N1 |  | 39.8 |  | viability at 24 h [4]: 91.1%; IC50 [6]: 19.4 µM
CC(C)(C)NC(=O)[C@@H]1CCC(=O)N1 |  |  |  | zone of inhibition at 2000 µg/mL [7]: 12 mm
CN(C)C(=O)[C@@H]1CCC(=O)N1 |  | 44.3 |  | 
CN1CCN(C(=O)[C@@H]2CCC(=O)N2)CC1 |  |  |  | zone of inhibition at 2000 µg/mL [7]: 7 mm
Cc1ccccc1OC(=O)[C@@H]1CCC(=O)N1 |  | 48.6 |  | 
CCCOC(=O)[C@@H]1CCC(=O)N1 |  | 95.1 | 12.4 (≈ 72.6 µM) | 
CC(C)COC(=O)[C@@H]1CCC(=O)N1 |  | 64.9 |  | 
CCOC(=O)c1ccccc1OC(=O)[C@@H]1CCC(=O)N1 | 13 | 98.2 | 16.4 (≈ 59.2 µM) | zone of inhibition at 2000 µg/mL [9]: 5.5 mm; zone of inhibition at 2000 µg/mL [10]: 6.5 mm; zone of inhibition at 2000 µg/mL [8]: 11 mm
Cc1ccc(C(C)C)c(OC(=O)[C@@H]2CCC(=O)N2)c1 |  | 13.2 |  | 
CO/C=C(/C(=O)OC)c1ccccc1Oc1cc(Oc2ccccc2C#N)ncn1 [AZOXYSTROBIN] |  | 99.2 | 1.98 (≈ 4.91 µM) | 
CC1(C)S[C@@H]2[C@H](NC(=O)Cc3ccccc3)C(=O)N2[C@H]1C(=O)O [PENICILLIN G SODIUM] | 27 |  |  | zone of inhibition at 2000 µg/mL [9]: 24 mm; zone of inhibition at 2000 µg/mL [10]: 28 mm; zone of inhibition at 2000 µg/mL [7]: 25 mm; zone of inhibition at 2000 µg/mL [8]: 28 mm
O=C1CC[C@@H](C(=O)Oc2ccc(O)cc2)N1 [PIDOBENZONE] |  |  |  | viability at 24 h [4]: 92.6%; zone of inhibition at 2000 µg/mL [9]: 7 mm; Activity [5]: 15.443%; zone of inhibition at 2000 µg/mL [10]: 6 mm; IC50 [6]: 4.5 µM; zone of inhibition at 2000 µg/mL [7]: 12 mm
O=C1CC[C@@H](C(=O)O)N1 [PIDOLIC ACID] | 17.5 | 98.8 | 7.85 (≈ 60.8 µM) | zone of inhibition at 2000 µg/mL [9]: 7.5 mm; EC50 [12]: 9.48 µg/mL (≈ 73.4 µM); EC50 [13]: 10.8 µg/mL (≈ 83.8 µM)
O=c1c(O)c(-c2ccc(O)c(O)c2)oc2cc(O)cc(O)c12 [QUERCETIN] |  |  |  | viability at 24 h [4]: 99.5%; IC50 [6]: 4.3 µM
